Laboratory results taken from ChEMBL document CHEMBL1138528, “Discovery of tetrasubstituted imidazolines as potent and selective neuropeptide Y Y5 receptor antagonists: reduced human ether-a-go-go related gene potassium channel binding affinity and potent antiobesity effect” (J Med Chem, 2009).
Calls of active or inactive are those of the source. No cut-off for these calls is given here.

Tests used:
Rattus norvegicus [1] = assay: Inhibition of D-[Trp34]NPY-induced acute food intake in Sprague-Dawley rat at 1 mg/kg, po pretreated 2 hrs prior to D-[Trp34]NPY challenge measured after 2 hrs; type: functional
Method in brief: (§1)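 SD rats (10-15 weeks) with stereotaxic third-ventricle cannula, tested ≥1 wk post-surgery in light cycle. Oral dose in 0.5% methylcellulose, then 2 h later D-Trp34NPY 1 µg/0.4 µL in aCSF into third ventricle; food intake over 2 h. Mean ± SEM, n = 5-9; Dunnett's test versus agonist-only group.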

Mus musculus [2] = assay: Reduction in body weight in moderately high fat diet-induced obese C57BL/6J mouse model at 3 mg/kg, po qid for 5 days followed by BID for 15 days; type: functional, organism-based; design: dose 3 mg/kg
[3] = target: T1, Neuropeptide Y receptor type 2 (Homo sapiens, UniProt P49146); assay: Binding affinity to human neuropeptide Y2 receptor
T1 sequence (P49146 whole entry): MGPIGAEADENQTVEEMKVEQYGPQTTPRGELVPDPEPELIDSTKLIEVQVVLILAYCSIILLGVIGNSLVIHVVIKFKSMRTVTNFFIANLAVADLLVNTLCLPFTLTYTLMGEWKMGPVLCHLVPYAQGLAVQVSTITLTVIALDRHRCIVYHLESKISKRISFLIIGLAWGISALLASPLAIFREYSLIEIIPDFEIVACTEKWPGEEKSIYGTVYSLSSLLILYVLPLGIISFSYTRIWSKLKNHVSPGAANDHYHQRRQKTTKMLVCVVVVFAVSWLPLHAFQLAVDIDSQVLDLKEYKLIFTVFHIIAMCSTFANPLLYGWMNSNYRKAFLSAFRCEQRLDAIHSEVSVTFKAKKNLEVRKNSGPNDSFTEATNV

Cerebrospinal fluid = assay: Drug level in Sprague-Dawley rat cerebrospinal fluid at 10 mg/kg, po after 2 hrs; type: ADME, organism-based; design: dose 10 mg/kg, route oral; conditions: in vivo, 2 h
Method in brief: (§2)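 Male SD rats (7-10 weeks, 200-400 g) dosed orally at 10 mg/kg in 0.5% methylcellulose; at 2 h aortic blood taken under isoflurane. Plasma, brain homogenate (sonicated in water) and CSF deproteinized with 3-fold ethanol plus internal standard, -20 °C 20 min, centrifuged; LC/MS/MS with relative calibration curve. Mean, n = 2-3.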

[4] = Plasma clearance in rhesus monkey plasma at 0.3 mg/kg, iv administered as single dose; type: ADME, organism-based, Macaca mulatta; design: dose 0.3 mg/kg, route intravenous
Rattus norvegicus [5] = assay: Inhibition of D-[Trp34]NPY-induced acute food intake in Sprague-Dawley rat at 0.3 mg/kg, po pretreated 2 hrs prior to D-[Trp34]NPY challenge measured after 2 hrs; type: functional; method in brief: as §1
Rattus norvegicus [6] = assay: Inhibition of D-[Trp34]NPY-induced acute food intake in Sprague-Dawley rat at 0.1 mg/kg, po pretreated 2 hrs prior to D-[Trp34]NPY challenge measured after 2 hrs; type: functional; method in brief: as §1
[7] = Cmax in Sprague-Dawley rat at 1 mg/kg, iv and 1 mg/kg, po administered as single dose; type: ADME, organism-based; conditions: in vivo
Canis familiaris [8] = assay: Cardiotoxicity in Beagle dog assessed as change in left ventricular systolic pressure at 5 mg/kg, iv; type: toxicity, organism-based, Canis lupus familiaris, Heart left ventricle; design: dose 5 mg/kg, route intravenous; conditions: in vivo
[9] = Plasma concentration in Sprague-Dawley rat at 10 mg/kg, po after 2 hrs; type: ADME, organism-based; design: dose 10 mg/kg, route oral; method in brief: as §2
[10] = target: T2, Neuropeptide Y receptor type 1 (Homo sapiens, UniProt P25929); assay: Binding affinity to human neuropeptide Y1 receptor
T2 sequence (P25929 whole entry): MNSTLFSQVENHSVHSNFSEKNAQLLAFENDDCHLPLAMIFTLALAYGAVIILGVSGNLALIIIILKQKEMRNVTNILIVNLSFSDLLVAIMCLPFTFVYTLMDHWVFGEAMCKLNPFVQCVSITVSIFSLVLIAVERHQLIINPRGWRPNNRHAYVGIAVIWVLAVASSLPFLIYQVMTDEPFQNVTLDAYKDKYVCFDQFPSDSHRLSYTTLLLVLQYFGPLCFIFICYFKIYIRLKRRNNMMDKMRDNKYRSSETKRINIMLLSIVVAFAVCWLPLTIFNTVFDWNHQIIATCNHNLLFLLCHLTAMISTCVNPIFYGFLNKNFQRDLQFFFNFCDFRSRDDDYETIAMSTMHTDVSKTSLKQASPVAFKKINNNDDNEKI

Canis familiaris [11] = assay: Cardiotoxicity in Beagle dog assessed as adverse events at 2 mg/kg, iv; type: toxicity, organism-based, Canis lupus familiaris; design: dose 2 mg/kg, route intravenous; conditions: in vivo
[12] = Volume of distribution at steady state in Sprague-Dawley rat at 1 mg/kg, iv and 1 mg/kg, po administered as single dose; type: ADME, organism-based; conditions: in vivo, read-out: Vdss
Brain = assay: Drug level in Sprague-Dawley rat brain at 10 mg/kg, po after 2 hrs; type: ADME, organism-based; design: dose 10 mg/kg, route oral; conditions: in vivo; method in brief: as §2
Canis familiaris [13] = assay: Cardiotoxicity in Beagle dog assessed as change in cardiac output pressure at 5 mg/kg, iv; type: toxicity, organism-based, Canis lupus familiaris, Heart; design: dose 5 mg/kg, route intravenous; conditions: in vivo
Canis familiaris [14] = assay: Cardiotoxicity in Beagle dog assessed as change in femoral blood flow at 5 mg/kg, iv; type: toxicity, organism-based, Canis lupus familiaris; design: dose 5 mg/kg, route intravenous; conditions: in vivo
Canis familiaris [15] = assay: Cardiotoxicity in Beagle dog assessed as change in mean arterial pressure at 5 mg/kg, iv; type: toxicity, organism-based, Canis lupus familiaris, Artery; design: dose 5 mg/kg, route intravenous; conditions: in vivo
[16] = target: Neuropeptide Y receptor type 4 (Homo sapiens, UniProt P50391); assay: Binding affinity to human neuropeptide Y4 receptor
Sequence of Neuropeptide Y receptor type 4 (P50391 whole entry): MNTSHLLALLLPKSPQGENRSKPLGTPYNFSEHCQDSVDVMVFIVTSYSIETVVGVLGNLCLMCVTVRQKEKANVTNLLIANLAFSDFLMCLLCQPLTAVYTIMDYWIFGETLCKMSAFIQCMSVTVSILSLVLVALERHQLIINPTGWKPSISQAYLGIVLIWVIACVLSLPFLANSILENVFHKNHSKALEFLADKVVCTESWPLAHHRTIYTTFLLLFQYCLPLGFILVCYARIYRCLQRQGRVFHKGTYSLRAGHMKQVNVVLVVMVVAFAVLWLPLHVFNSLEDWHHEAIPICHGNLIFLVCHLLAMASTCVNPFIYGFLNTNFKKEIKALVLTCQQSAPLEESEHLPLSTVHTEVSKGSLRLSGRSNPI

[17] = Metabolic stability in rat hepatocytes assessed as hepatic clearance by serum incubation method; type: ADME, cell-based, Liver, Hepatocyte
[18] = Octanol-water distribution coefficient, log D at pH 7.4; type: physicochemical
[19] = Cmax in Beagle dog at 5 mg/kg, iv; type: ADME, organism-based, Canis lupus familiaris; design: dose 5 mg/kg, route intravenous; conditions: in vivo
[20] = AUC (0 to infinity) in Sprague-Dawley rat at 1 mg/kg, po administered as single dose; type: ADME, organism-based; design: time infinity, dose 1 mg/kg, route oral; conditions: plasma
[21] = Cmax in rhesus monkey at 1 mg/kg, po and 0.3 mg/kg, iv administered as single dose; type: ADME, organism-based, Macaca mulatta; conditions: in vivo
[22] = Plasma clearance in Sprague-Dawley rat plasma at 1 mg/kg, iv administered as single dose; type: ADME, organism-based; design: dose 1 mg/kg, route intravenous
[23] = Bioavailability in Sprague-Dawley rat at 1 mg/kg, iv and 1 mg/kg, po administered as single dose; type: ADME, organism-based; conditions: in vivo
Mus musculus [24] = assay: Reduction in body weight in moderately high fat diet-induced obese Y5 receptor-deficient mouse model at 3 mg/kg, po BID 15 days; type: functional, organism-based; design: dose 3 mg/kg
Canis familiaris [25] = assay: Cardiotoxicity in Beagle dog assessed as prolongation of QTc interval at 5 mg/kg, iv; type: toxicity, organism-based, Canis lupus familiaris; design: dose 5 mg/kg, route intravenous; conditions: in vivo
[26] = Cmax in Beagle dog at 2 mg/kg, iv; type: ADME, organism-based, Canis lupus familiaris; design: dose 2 mg/kg, route intravenous; conditions: in vivo
[27] = Volume of distribution at steady state in rhesus monkey at 1 mg/kg, po and 0.3 mg/kg, iv administered as single dose; type: ADME, organism-based, Macaca mulatta; conditions: in vivo, read-out: Vdss
Canis familiaris [28] = assay: Cardiotoxicity in Beagle dog assessed as change in cardiac contractility pressure at 5 mg/kg, iv; type: toxicity, organism-based, Canis lupus familiaris, Heart; design: dose 5 mg/kg, route intravenous; conditions: in vivo
[29] = AUC (0 to infinity) in rhesus monkey at 1 mg/kg, po administered as single dose; type: ADME, organism-based, Macaca mulatta; design: dose 1 mg/kg, route oral, time infinity; conditions: plasma
[30] = Bioavailability in rhesus monkey at 1 mg/kg, po and 0.3 mg/kg, iv administered as single dose; type: ADME, organism-based, Macaca mulatta; conditions: in vivo
Mus musculus [31] = assay: Reduction in body weight in moderately high fat diet-induced obese C57BL/6J mouse model at 10 mg/kg, po qid for 5 days followed by BID for 15 days; type: functional, organism-based; design: dose 10 mg/kg
[32] = Ratio of drug level from brain to plasma in Sprague-Dawley rat at 10 mg/kg, po after 2 hrs; type: ADME, organism-based; design: dose 10 mg/kg, route oral; method in brief: as §2

Question: With `C[C@@H]1NC(c2cc(C#N)ccn2)=N[C@@]1(c1ccc(F)cc1)c1ccc(F)nc1` as the compound, how does the inhibition in vivo at 1 mg/kg (Rattus norvegicus [1]) read?
Answer: 93%

Question: What about the Activity (Mus musculus [2]) of the same compound?
Answer: Active

Question: And the IC50 [3]?
Answer: > 10 µM

Question: What about the Drug uptake (Cerebrospinal fluid) of the same compound?
Answer: 0.21 µM

Question: What about the clearance [4] of the same compound?
Answer: 8 mL/min/kg

Question: And the inhibition in vivo at 0.3 mg/kg (Rattus norvegicus [5])?
Answer: 54%

Question: And the inhibition in vivo at 0.1 mg/kg (Rattus norvegicus [6])?
Answer: 5%

Question: And the Cmax [7]?
Answer: 500 nM

Question: And the Activity (Canis familiaris [8])?
Answer: 29%

Question: What about the concentration at 2 h [9] of the same compound?
Answer: 2600 nM

Question: And the IC50 [10]?
Answer: > 10 µM

Question: And the Activity (Canis familiaris [11])?
Answer: Non-toxic

Question: And the Vd [12]?
Answer: 6.2 L/kg

Question: And the Drug uptake (Brain)?
Answer: 7 nmol/g

Question: What about the Activity (Canis familiaris [13]) of the same compound?
Answer: 46%

Question: And the Activity (Canis familiaris [14])?
Answer: -32%

Question: And the Activity (Canis familiaris [15])?
Answer: 28%

Question: And the IC50 [16]?
Answer: > 10 µM

Question: And the CLhep predicted [17]?
Answer: 18 mL/min/kg

Question: What about the logD [18] of the same compound?
Answer: 3.2

Question: What about the Cmax [19] of the same compound?
Answer: 25000 nM

Question: And the AUC(0-inf) [20]?
Answer: 1.8 µM·h

Question: And the Cmax [21]?
Answer: 590 nM

Question: What about the clearance [22] of the same compound?
Answer: 20 mL/min/kg

Question: What about the bioavailability [23] of the same compound?
Answer: 77%

Question: And the Activity (Mus musculus [24])?
Answer: inactive

Question: And the Activity (Canis familiaris [25])?
Answer: 7%

Question: What about the Cmax [26] of the same compound?
Answer: 12000 nM

Question: What about the Vd [27] of the same compound?
Answer: 4.4 L/kg

Question: What about the Activity (Canis familiaris [28]) of the same compound?
Answer: 50%

Question: And the AUC(0-inf) [29]?
Answer: 4.6 µM·h

Question: And the bioavailability [30]?
Answer: 76%

Question: And the Activity (Mus musculus [31])?
Answer: Active

Question: And the Kp at 2 h [32]?
Answer: 2.7
